Screening data from PubChem BioAssay.
In the library only some 3.5% were active in any assay of this set; here they are far more common.
MrgX1 PAM: human MrgX1 positive allosteric modulation, primary screen. Q96LB2. MrgX1-HEK293, Fluo-4 calcium flux, FDSS; stronger effect = higher value. B-score at 10 µM. 310,000 tested, 0.63% active. AID 588675;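 active = plate-corrected calcium response at least 3 library SD above typical, normal starting fluorescence, not activating the receptor alone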;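 also: compound read alongside a low EC10 to EC30 dose of BAM8-22 agonist; peak minus trough fluorescence over baseline measured at the second addition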
Target sequence (Q96LB2 whole entry, looked up): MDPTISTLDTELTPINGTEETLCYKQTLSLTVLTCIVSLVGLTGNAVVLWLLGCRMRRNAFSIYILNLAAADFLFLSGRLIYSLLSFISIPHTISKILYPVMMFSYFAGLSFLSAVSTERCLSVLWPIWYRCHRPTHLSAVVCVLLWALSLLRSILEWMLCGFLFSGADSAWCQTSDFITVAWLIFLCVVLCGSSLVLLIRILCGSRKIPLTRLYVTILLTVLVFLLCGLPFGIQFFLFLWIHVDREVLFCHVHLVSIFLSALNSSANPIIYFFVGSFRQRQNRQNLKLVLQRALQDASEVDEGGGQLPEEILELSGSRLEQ
RGS4 block: inhibitors of human RGS4 | P49798 | HEK293 M3R/RGS4 inducible, Fluo-4 calcium flux; stronger effect = higher value; triggered by carbachol at its EC20 | B-score at 10 µM | 310,000 tested, 0.45% active | AID 463165;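 active = B-score, a plate-corrected calcium signal, over three deviations above library mean, with baseline fluorescence within five deviations of library mean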;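 also: RGS4 expression induced by doxycycline in cells with stable M3 receptor; B-score is computed from the integrated fluorescence ratio over baseline after carbachol; higher B-score means a larger calcium signal and so more RGS4 inhibition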
Target sequence (P49798 whole entry, looked up): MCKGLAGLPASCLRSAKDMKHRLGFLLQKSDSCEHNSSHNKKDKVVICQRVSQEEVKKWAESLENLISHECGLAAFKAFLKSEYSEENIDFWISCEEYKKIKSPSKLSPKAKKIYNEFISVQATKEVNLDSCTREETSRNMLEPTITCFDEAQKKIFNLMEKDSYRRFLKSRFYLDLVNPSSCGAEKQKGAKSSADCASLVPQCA
MrgX1 ag: activates human MrgX1 receptor signaling | MrgX1-HEK293 cells, Fluo-4 calcium fluorescence, agonist mode; stronger effect = higher value | B-score at 10 µM | 310,000 tested, 0.44% active | AID 588627;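 active = calcium response B-score plate-corrected fluorescence ratio at least 3 library SD, with starting fluorescence B-score inside 5 SD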
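System – MrgX1-expressing HEK293 cells · Incubation – cells plated overnight, dye loaded 0.5 h 37 °C, 0.5 h room temperature · Technique – kinetic Fluo-4 NW fluorescence of intracellular calcium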
RGS4 act: RGS4 potentiation or activation | B-score at 10 µM | HEK293 M3R/inducible RGS4, carbachol calcium flux Fluo4; stronger effect = lower value | 310,000 tested, 0.92% active;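 active = B-score of the integrated calcium signal more than 4 SD below the library mean, with starting fluorescence not abnormally high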;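 also: negative B-score means reduced calcium response which marks RGS4 activation or potentiation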
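Test system: HEK293 cells with stable M3R and inducible RGS4; also added: carbachol at ECmax as muscarinic agonist stimulus; schedule: dye loading 30 min 37 °C, buffer rest 30 min RT; technique: kinetic calcium fluorescence imaging with Fluo4-AM dye, 2 µM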
MrgX1 antagonist: antagonists of human MrgX1 receptor; MRGX1-HEK293 calcium flux, Fluo-4, BAM8-22 antagonism; stronger effect = lower value; B-score at 10 µM; 310,000 tested, 1.3% active; Q96LB2;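 active = calcium-response B-score plate-corrected more than 3 library SD below zero, starting fluorescence within 5 deviations, no agonist response on first addition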;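 also: peak minus trough fluorescence over baseline after final BAM8-22 challenge near maximal dose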
RGS4 inh valid: RGS4 inhibitor validation; calcium response, % at 10 µM; HEK293 M3R/RGS4, carbachol calcium Fluo-4 fluorescence; carbachol added at its EC20; 0 = buffer wells, 100 = carbachol control; shares compounds with RGS4 block; 1,700 tested, 65% active;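 active = duplicate-averaged calcium response above the buffer-only control mean plus 5 SD of those controls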;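 also: integrated fluorescence ratio F max minus min over baseline F0; higher response in RGS4-induced cells means RGS4 inhibition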
RGS4 uninduced: checks RGS4 inhibitor effects in non-induced HEK293 M3R cells | activity (percent), % at 10 µM | 1,900 tested, 20% active | shares compounds with RGS4 block | AID 493000 | carbachol calcium Fluo-4; submaximal (EC20) carbachol stimulus; buffer wells 0%, carbachol control wells 100%; call rule not given here;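 also: RGS4 induction absent so cells express M3R without RGS4; higher means more calcium signal and flags a non-specific hit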
M3R basal Ca ctr: second counter-screen for RGS4 inhibitors: non-induced cells without carbachol; shares compounds with RGS4 block; HEK293 M3R/RGS4 non-induced, Fluo-4 calcium, no carbachol; normalised: buffer wells 0%, carbachol wells 100%; calcium response (agonist-mode artifact), % at 10 µM; 1,900 tested, 22% active; AID 493001;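 active = duplicate-averaged calcium rise in uninduced cells above buffer wells' mean plus 5 SD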
An asterisk follows results filed as active; i = inactive; . = no result shown.

SMILES	MrgX1 PAM	RGS4 block	MrgX1 ag	RGS4 act	MrgX1 antagonist	RGS4 inh valid	RGS4 uninduced	M3R basal Ca ctr
COc1ccc2cc(S(=O)(=O)N3CCOCC3)ccc2c1	i	i	i	i	i	.	.	.
COC(=O)[C@@H](Cc1c[nH]c2ccccc12)NC(=O)CCC(=O)c1ccc(F)cc1	i	i	i	i	i	.	.	.
Cc1nn(Cc2ccccc2)c(Cl)c1/C=C/C(=O)OC(C(=O)NC(N)=O)C(C)C (stereo not drawn)	i	i	i	i	i	.	.	.
CCOC(=O)C1CCN(Cc2nc3ccccc3c(=O)n2-c2ccc(F)cc2)CC1	i	5.4*	i	i	i	i	i	i
Cc1ccc(-c2cc(-c3ccc(F)cc3)nc(N)c2C#N)o1	i	6*	i	i	i	i	i	i
COc1ccccc1-c1cc(C(=O)NC2CCCC2)no1	i	i	i	i	i	.	.	.
Cc1onc(-c2ccccc2)c1NC(=O)N(CCC#N)Cc1ccccc1	i	6.3*	i	i	i	i	i	i
O=C(NCc1cccnc1)c1cc(S(=O)(=O)N2CCCC2)c(Cl)cc1Cl	.	i	.	i	.	.	.	.
Cc1[nH]n(-c2ccc(Cl)cc2)c(=O)c1C=Nc1ccc(S(=O)(=O)N2CCOCC2)cc1	i	6.3*	i	i	i	32%*	55%*	i
COc1ccc2nc(NC(=O)c3ccccc3O)sc2c1	i	i	i	i	i	.	.	.
COC(=O)c1cc2c(ccn2-c2ccc(F)cc2)n1CC(C)C	i	11*	i	i	i	36%*	i	i
Cc1ccc(CNC(=O)C2CCC(=O)N(C3CCCC3)C2)c(F)c1F (stereo not drawn)	i	i	i	i	i	.	.	.
COc1ccccc1N=Nc1c(C)n[nH]c1C	i	i	i	i	i	.	.	.
O=C(Oc1cccc2cccnc12)c1ccc(Br)o1	i	4.7*	i	i	i	42%*	i	i
CCN(CC)Cc1c(C(=O)N2CCc3ccccc3C2)nc2ccc(Cl)cn12	i	i	i	i	i	.	.	.
O=c1[nH]c(NNC(=S)NC2CCCCC2)nc2c1C1(CCCC1)Cc1ccccc1-2	i	12*	i	i	i	7.5%*	i	i
O=[n+]1cc(-c2cccc3ccccc23)n([O-])c2c1CCC2	i	4.9*	i	i	i	i	i	i
COc1ccc([N+](=O)[O-])cc1NC(=O)CSc1nccc(C)n1	i	i	i	i	i	.	.	.
Cc1nn(CC(=O)N2CCOCC2)c(=O)c2ccccc12	i	i	i	i	i	.	.	.
Cc1cccc(Oc2ncnc(N)c2[N+](=O)[O-])c1C	i	i	i	i	i	.	.	.
COc1ccnc(CSC(N)=Nc2cccc(C(F)(F)F)c2)c1	i	i	i	i	i	.	.	.
CCc1ccccc1NC(=O)C1CCCN1C(=O)Nc1ccc(C)cc1 (stereo not drawn)	i	i	i	i	i	.	.	.
CN1CCC(C2(O)c3ccccc3CSc3sccc32)CC1 (stereo not drawn)	i	.	i	.	i	.	.	.
COC(=O)C(Cc1cccc(C)n1)(c1ccccc1)c1ccccc1	i	i	i	i	i	.	.	.
O=Cc1c(Cl)nc2ccccn2c1=O	i	4.8*	i	i	i	22%*	i	i
SMILES	MrgX1 PAM	RGS4 block	MrgX1 ag	RGS4 act	MrgX1 antagonist	RGS4 inh valid	RGS4 uninduced	M3R basal Ca ctr
O=C(NNC(=S)Nc1ccc(Cl)cc1Cl)c1ccc(N2CCOCC2)c([N+](=O)[O-])c1	i	5.2*	i	i	i	9.5%*	34%*	i
COc1cc(-c2noc(C)c2/C=C/c2ccc(C(=O)O)cc2)cc(OC)c1OC	i	i	i	i	i	.	.	.
Fc1ccc2c(c1)/C(=N/Nc1ccccn1)CCS2	i	12*	i	i	i	14%*	i	i
CCN1CCCC1CNCc1cccc(OC)c1OCc1ccccc1 (stereo not drawn)	i	i	i	i	i	.	.	.
COc1ccc(/C=C2\SC(=S)NC2=O)cc1OS(=O)(=O)c1ccc(NC(C)=O)cc1	.	i	.	i	.	.	.	.
COc1cccc(/C=C2/C(=O)NN(c3ccc(C)c(C)c3)C2=O)c1	i	15*	i	i	i	9.5%*	i	i
O=C(N/N=C/c1ccc(-c2ccc([N+](=O)[O-])cc2)o1)[C@H]1C[C@@H]1c1ccccc1	i	i	i	i	i	i	i	39%*
Oc1ccc(Br)cc1/C=N/n1c(C2CCCCC2)n[nH]c1=S	i	5.7*	i	i	i	5.0%*	i	i
COCCC(=O)N1CCC(Oc2ccc(C(=O)N3CCCC(CCCO)C3)cc2)CC1 (stereo not drawn)	i	i	i	i	i	.	.	.
CCCCCCOc1ccc(N2C(=O)CC(S/C(N)=N/N=C(\C)c3cccs3)C2=O)cc1 (stereo not drawn)	i	7.5*	i	i	i	i	i	i
